Data: ChEMBL document CHEMBL1140867, “Photodynamic molecular beacon triggered by fibroblast activation protein on cancer-associated fibroblasts for diagnosis and treatment of epithelial cancers” (J Med Chem, 2009)
Peptide text beside a SMILES is read from it. * marks the point of attachment. Pyropheophorbide(a) = C=Cc1c(C)c2cc3nc(c4c5[nH]c(cc6nc(cc1[nH]2)C(C)=C6CC)c(C)c5C(=O)C4)[C@@H](CCC(=O)*)[C@@H]3C

B1: Prolyl endopeptidase FAP (Mus musculus), P97321 (protein)
chain: MKTWLKTVFGVTTLAALALVVICIVLRPSRVYKPEGNTKRALTLKDILNGTFSYKTYFPNWISEQEYLHQSEDDNIVFYNIETRESYIILSNSTMKSVNATDYGLSPDRQFVYLESDYSKLWRYSYTATYYIYDLQNGEFVRGYELPRPIQYLCWSPVGSKLAYVYQNNIYLKQRPGDPPFQITYTGRENRIFNGIPDWVYEEEMLATKYALWWSPDGKFLAYVEFNDSDIPIIAYSYYGDGQYPRTINIPYPKAGAKNPVVRVFIVDTTYPHHVGPMEVPVPEMIASSDYYFSWLTWVSSERVCLQWLKRVQNVSVLSICDFREDWHAWECPKNQEHVEESRTGWAGGFFVSTPAFSQDATSYYKIFSDKDGYKHIHYIKDTVENAIQITSGKWEAIYIFRVTQDSLFYSSNEFEGYPGRRNIYRISIGNSPPSKKCVTCHLRKERCQYYTASFSYKAKYYALVCYGPGLPISTLHDGRTDQEIQVLEENKELENSLRNIQLPKVEIKKLKDGGLTFWYKMILPPQFDRSKKYPLLIQVYGGPCSQSVKSVFAVNWITYLASKEGIVIALVDGRGTAFQGDKFLHAVYRKLGVYEVEDQLTAVRKFIEMGFIDEERIAIWGWSYGGYVSSLALASGTGLFKCGIAVAPVSSWEYYASIYSERFMGLPTKDDNLEHYKNSTVMARAEYFRNVDYLLIHGTADDNVHFQNSAQIAKALVNAQVDFQAMWYSDQNHGISSGRSQNHLYTHMTHFLKQCFSLSD

Key:
[1] = tested on: HEK293; test: Photocytotoxicity against mouse FAP expressing HEK293 cells assessed as reduction of cell viability at 4 uM in presence of 2 J cm'-2 radiation by MTT assay; assay type: functional, Homo sapiens
In short: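 HEK-mFAP and HEK-Vector cells, 2.5×10^4 per well, grown 2 days, then incubated 24 h with compound diluted in FBS-free DMEM (DMSO/Tween 80 formulation) at 8 or 4 µM. Cells rinsed and refed, then irradiated with a 670 nm laser at 130 mW cm⁻², 16 s (2 J cm⁻²) or kept dark. Incubated overnight; MTT 2 h, SDS/HCl solubilization, absorbance read at 570 nm.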

[2] = substrate: C=Cc1c(C)c2cc3nc(c4c5[nH]c(cc6nc(cc1[nH]2)C(C)=C6CC)c(C)c5C(=O)C4)[C@@H](CCC(=O)N[C@H](C(=O)N[C@@H](CO)C(=O)NCC(=O)N1CCC[C@H]1C(=O)N[C@@H](CC(N)=O)C(=O)N[C@@H](CCC(N)=O)C(=O)N[C@@H](CCC(=O)O)C(=O)N[C@@H](CCC(N)=O)C(=O)N[C@@H](CCCCNOC(=O)CCCN(C)c1ccc(/N=N/c2cccc4nc5ccc(N(CC)CC)cc5[n+](-c5ccccc5)c24)cc1)C(N)=O)[C@@H](C)O)[C@@H]3C; test: Activity of mouse FAP assessed as enzyme mediated drug cleavage by measuring increase in fluorescence intensity
In short: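 Purified murine FAP (2 µg) with substrate at 0.1–6 µM in 1 mL 0.12 M NaCl/0.12 M TRIS pH 7.37 (substrate first dissolved in DMSO/Tween 80), 37 °C. Fluorescence followed continuously at ex 650/em 675 nm; excess mFAP (10 µg) added after 1 h. Initial rates (10% depletion), triplicate; Vmax, Km, kcat and kcat/Km from nonlinear Michaelis–Menten fit.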

| Molecule | Activity [1] [%] | Km [2] [µM] | Vmax [2] [pmol/min] | kcat [2] [s⁻¹] |
| --- | --- | --- | --- | --- |
| C=Cc1c(C)c2cc3nc(c4c5[nH]c(cc6nc(cc1[nH]2)C(C)=C6CC)c(C)c5C(=O)C4)[C@@H](CCC(=O)N[C@H](C(=O)N[C@@H](CO)C(=O)NCC(=O)N1CCC[C@H]1C(=O)N[C@@H](CC(N)=O)C(=O)N[C@@H](CCC(N)=O)C(=O)N[C@@H](CCC(=O)O)C(=O)N[C@@H](CCC(N)=O)C(=O)N[C@@H](CCCCN)C(N)=O)[C@@H](C)O)[C@@H]3C ({Pyropheophorbide(a)}-TSGPNQEQK-NH2) | 40 |  |  |  |
| B1 |  | 1.02 | 36 | 0.0292 |
